Experimental data from PubChem BioAssay AID488936 (Broad Institute, 2010).
The source made the active and inactive calls.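 How the source made its calls: active means compounds lowering caspase luminescence whose fitted AC50 is at most ten times their top valid dose; inconclusive means flat partial inhibition or a poor quality curve fit; inactive means the rest.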

Test: suppressors of cytokine-driven caspase-3/7 activity, dose response, orthogonal assay for beta-cell apoptosis inhibitor project, INS-1E rat cells, dry powder, set 2 (AID 488936)
Settings: INS-1E cytokine-induced caspase-3/7 luminescence, 48 h; at 12 µM (top of the series)
In short: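 reagent = cytokine mix of IFN-gamma 50, TNF-alpha 25, IL-1β 10 ng/mL | material = rat INS-1E insulinoma beta cells, cytokine-induced apoptosis model | incubation = 48 h cytokine and compound exposure, 1 h detection | technique = Caspase-Glo 3/7 luminescence | evaluation = Caspase-3/7 IC50 from dose-response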

Row | SMILES | activity change, negative = inhibition
1 | COc1ccc(S(=O)(=O)N(C)C[C@@H]2Oc3c(NC(=O)Nc4cccc5ccccc45)cccc3C(=O)N([C@@H](C)CO)C[C@H]2C)cc1C | -20.2% (inactive)

Same assay, conditions: INS-1E cytokine-induced caspase-3/7 luminescence, 48 h; at 23.5 µM (top of the series)

Row | SMILES | activity change, negative = inhibition
2 | Cc1ccc(S(=O)(=O)N(C)C[C@@H]2Oc3c(NC(=O)Nc4cccc5ccccc45)cccc3C(=O)N([C@H](C)CO)C[C@H]2C)cc1 | -12.7% (inactive)
3 | COc1ccc(S(=O)(=O)N(C)C[C@@H]2Oc3c(NC(=O)C4CC4)cccc3C(=O)N([C@@H](C)CO)C[C@H]2C)cc1 | -6.93% (inactive)
4 | COc1ccc(S(=O)(=O)N(C)C[C@@H]2Oc3c(NC(=O)Nc4ccc(F)cc4)cccc3C(=O)N([C@@H](C)CO)C[C@H]2C)cc1 | -9.69% (inactive)

Same assay, conditions: INS-1E cytokine-induced caspase-3/7 luminescence, 48 h; at 26 µM (top of the series)

Row | SMILES | activity change, negative = inhibition
5 | COc1ccc(S(=O)(=O)N(C)C[C@@H]2Oc3c(NS(=O)(=O)c4ccc(Cl)cc4)cccc3C(=O)N([C@@H](C)CO)C[C@H]2C)cc1 | -4.43% (inactive)
6 | COc1ccc(S(=O)(=O)N(C)C[C@@H]2Oc3c(NC(=O)c4nc5ccccc5s4)cccc3C(=O)N([C@@H](C)CO)C[C@H]2C)cc1 | -4.53% (inactive)
7 | C[C@@H]1CN([C@@H](C)CO)C(=O)c2cccc(NC(=O)Nc3cccc4ccccc34)c2O[C@H]1CN(C)S(=O)(=O)c1ccc2ncsc2c1 | -18.8% (inactive)
8 | COc1ccc(S(=O)(=O)N(C)C[C@@H]2Oc3c(NC(=O)Nc4cccc5ccccc45)cccc3C(=O)N([C@@H](C)CO)C[C@H]2C)cc1Cl | 12.6% (inactive)
9 | C[C@@H]1CN([C@@H](C)CO)C(=O)c2cccc(NC(=O)Nc3ccc(F)cc3)c2O[C@H]1CN(C)S(=O)(=O)c1ccc(F)cc1 | -8.56% (inactive)
10 | C[C@@H]1CN([C@@H](C)CO)C(=O)c2cccc(NC(=O)Nc3cccc4ccccc34)c2O[C@H]1CN(C)S(=O)(=O)c1ccc(Cl)cc1 | 6.46% (inactive)
11 | C[C@@H]1CN([C@@H](C)CO)C(=O)c2cccc(NC(=O)Nc3cccc4ccccc34)c2O[C@H]1CN(C)CC1CC1 | -6.43% (inactive)
12 | COc1ccc(S(=O)(=O)N(C)C[C@@H]2Oc3c(NC(=O)Nc4ccccc4)cccc3C(=O)N([C@H](C)CO)C[C@H]2C)cc1 | -7.43% (inactive)
13 | COc1ccc(S(=O)(=O)N(C)C[C@@H]2Oc3c(NS(=O)(=O)c4ccc(F)cc4)cccc3C(=O)N([C@@H](C)CO)C[C@H]2C)cc1 | -9.27% (inactive)
14 | Cc1noc(C)c1NC(=O)N(C)C[C@@H]1Oc2c(NC(=O)Nc3cccc4ccccc34)cccc2C(=O)N([C@@H](C)CO)C[C@H]1C | -0.569% (inactive)
15 | COc1ccc(NC(=O)N(C)C[C@@H]2Oc3c(NC(=O)Nc4cccc5ccccc45)cccc3C(=O)N([C@@H](C)CO)C[C@H]2C)cc1 | 18.3% (inactive)
16 | COc1ccc(S(=O)(=O)N(C)C[C@@H]2Oc3c(NC(=O)Nc4cccc5ccccc45)cccc3C(=O)N(C(C)C)C[C@H]2C)cc1 | -6.92% (inactive)
17 | C[C@@H]1CN([C@@H](C)CO)C(=O)c2cccc(NC(=O)Nc3ccccc3)c2O[C@H]1CN(C)S(=O)(=O)c1ccc(Cl)cc1 | -7.25% (inactive)
18 | C[C@@H]1CN([C@@H](C)CO)C(=O)c2cccc(NC(=O)Nc3ccccc3)c2O[C@H]1CN(C)S(=O)(=O)c1ccc(F)cc1 | -13.5% (inactive)
19 | COc1ccc(S(=O)(=O)N(C)C[C@@H]2Oc3c(NC(=O)Nc4cccc5ccccc45)cccc3C(=O)N([C@@H](C)CO)C[C@H]2C)cc1OC | -11.6% (inactive)
20 | Cc1ccc(S(=O)(=O)N(C)C[C@H]2Oc3c(NC(=O)Nc4cccc5ccccc45)cccc3C(=O)N([C@@H](C)CO)C[C@@H]2C)cc1 | 29.7% (inactive)
21 | C[C@@H]1CN([C@@H](C)CO)C(=O)c2cccc(NC(=O)Nc3cccc4ccccc34)c2O[C@H]1CN(C)S(=O)(=O)c1cn(C)cn1 | -1.53% (inactive)
22 | C[C@@H]1CN([C@@H](C)CO)C(=O)c2cccc(NC(=O)Nc3cccc4ccccc34)c2O[C@H]1CN(C)S(=O)(=O)c1cccs1 | 4.63% (inactive)
23 | COc1ccc(S(=O)(=O)N(C)C[C@@H]2Oc3c(NC(=O)Nc4c(C)noc4C)cccc3C(=O)N([C@@H](C)CO)C[C@H]2C)cc1 | -11.7% (inactive)
24 | COc1ccc(S(=O)(=O)N(C)C[C@@H]2Oc3c(NC(=O)c4ccncc4)cccc3C(=O)N([C@@H](C)CO)C[C@H]2C)cc1 | -4.94% (inactive)
25 | N#Cc1ccc2cc(Br)c(C(F)(F)P(=O)(O)O)cc2c1 | -14.1% (inactive)
26 | C[C@@H]1CN([C@@H](C)CO)C(=O)c2cccc(NC(=O)Nc3cccc4ccccc34)c2O[C@H]1CN(C)S(C)(=O)=O | -7.6% (inactive)
27 | Cc1ccc(S(=O)(=O)N(C)C[C@@H]2Oc3c(NC(=O)Nc4ccc(F)cc4)cccc3C(=O)N([C@H](C)CO)C[C@H]2C)cc1 | -5.96% (inactive)
28 | C[C@@H]1CN([C@@H](C)CO)C(=O)c2cccc(NC(=O)Nc3cccc4ccccc34)c2O[C@H]1CN(C)S(=O)(=O)c1ccc2c(c1)OCCCO2 | 0.778% (inactive)
29 | COc1ccc(S(=O)(=O)N(C)C[C@@H]2Oc3c(NC(=O)Nc4cccc5ccccc45)cccc3C(=O)N([C@@H](C)CO)C[C@@H]2C)cc1 | -6.51% (inactive)

Row | SMILES | activity change, negative = inhibition
30 | C[C@@H]1CN([C@@H](C)CO)C(=O)c2cccc(NC(=O)Nc3cccc4ccccc34)c2O[C@H]1CN(C)S(=O)(=O)c1ccc(OC(F)(F)F)cc1 | 100% (inactive)
31 | Cc1ccc(S(=O)(=O)N(C)C[C@@H]2Oc3c(NC(=O)Nc4ccccc4)cccc3C(=O)N([C@@H](C)CO)C[C@H]2C)cc1 | -11.7% (inactive)
32 | COc1ccc(S(=O)(=O)N(C)C[C@@H]2Oc3c(NS(=O)(=O)c4cn(C)cn4)cccc3C(=O)N([C@@H](C)CO)C[C@H]2C)cc1 | -6.15% (inactive)
33 | C[C@@H]1CN([C@@H](C)CO)C(=O)c2cccc(NC(=O)Nc3cccc4ccccc34)c2O[C@H]1CN(C)S(=O)(=O)c1ccc2c(c1)OCC2 | 3.67% (inactive)
34 | C[C@@H]1CN([C@@H](C)CO)C(=O)c2cccc(NC(=O)Nc3cccc4ccccc34)c2O[C@H]1CN(C)C(=O)NC1CCCCC1 | 27.4% (inactive)
35 | COc1ccc(S(=O)(=O)N(C)C[C@H]2Oc3c(NC(=O)Nc4cccc5ccccc45)cccc3C(=O)N([C@H](C)CO)C[C@@H]2C)cc1 | 3.23% (inactive)
36 | COc1ccc(S(=O)(=O)N(C)C[C@H]2Oc3c(NC(=O)Nc4cccc5ccccc45)cccc3C(=O)N([C@H](C)CO)C[C@H]2C)cc1 | -14.4% (inactive)
37 | C[C@@H]1CN([C@@H](C)CO)C(=O)c2cccc(NC(=O)Nc3cccc4ccccc34)c2O[C@H]1CN(C)S(=O)(=O)c1ccccc1F | 21.8% (inactive)
38 | COc1ccc(S(=O)(=O)N(C)C[C@@H]2Oc3c(NC(=O)Nc4cccc5ccccc45)cccc3C(=O)N([C@H](C)CO)C[C@@H]2C)cc1 | -4.27% (inactive)
39 | C[C@@H]1CN([C@H](C)CO)C(=O)c2cccc(NC(=O)Nc3cccc4ccccc34)c2O[C@H]1CN(C)S(=O)(=O)c1ccc(Cl)cc1 | -4.82% (inactive)
40 | C[C@@H]1CN([C@@H](C)CO)C(=O)c2cccc(NC(=O)Nc3cccc4ccccc34)c2O[C@H]1CN(C)S(=O)(=O)c1ccc2c(c1)oc(=O)n2C | 0.941% (inactive)
41 | C[C@@H]1CN([C@@H](C)CO)C(=O)c2cccc(NC(=O)Nc3cccc4ccccc34)c2O[C@H]1CN(C)S(=O)(=O)c1cccc(F)c1 | 6.97% (inactive)
42 | C[C@@H]1CN([C@@H](C)CO)C(=O)c2cccc(NC(=O)Nc3cccc4ccccc34)c2O[C@H]1CN(C)S(=O)(=O)c1ccc(F)cc1 | 4.91% (inactive)
43 | COc1ccc(S(=O)(=O)N(C)C[C@@H]2Oc3c(NC(=O)Nc4ccc(F)cc4)cccc3C(=O)N([C@H](C)CO)C[C@H]2C)cc1 | -6.01% (inactive)
44 | C[C@@H]1CN([C@@H](C)CO)C(=O)c2cccc(NS(=O)(=O)c3ccccc3)c2O[C@H]1CN(C)Cc1ccc(C(F)(F)F)cc1 | 7.22% (inactive)
45 | COc1ccc(S(=O)(=O)N(C)C[C@@H]2Oc3c(NC(=O)Nc4ccc(C(F)(F)F)cc4)cccc3C(=O)N([C@@H](C)CO)C[C@H]2C)cc1 | 13.3% (inactive)
46 | C[C@@H]1CN([C@@H](C)CO)C(=O)c2cccc(NC(=O)Nc3cccc4ccccc34)c2O[C@H]1CN(C)C(=O)Nc1ccc(F)cc1 | 19.9% (inactive)
47 | COc1ccccc1S(=O)(=O)N(C)C[C@@H]1Oc2c(NC(=O)Nc3cccc4ccccc34)cccc2C(=O)N([C@@H](C)CO)C[C@H]1C | -13% (inactive)
48 | COc1ccc(S(=O)(=O)N(C)C[C@@H]2Oc3c(NC(=O)Nc4cccc5ccccc45)cccc3C(=O)N([C@@H](C)CO)C[C@H]2C)c(OC)c1 | -12.9% (inactive)
49 | Cc1ccc(S(=O)(=O)N(C)C[C@@H]2Oc3c(NC(=O)Nc4cccc5ccccc45)cccc3C(=O)N([C@@H](C)CO)C[C@H]2C)cc1 | 11.5% (inactive)
50 | Cc1ccc(S(=O)(=O)N(C)C[C@@H]2Oc3c(NC(=O)Nc4ccc(F)cc4)cccc3C(=O)N([C@@H](C)CO)C[C@H]2C)cc1 | -11% (inactive)
51 | C[C@@H]1CN([C@H](C)CO)C(=O)c2cccc(NC(=O)Nc3ccc(F)cc3)c2O[C@H]1CN(C)S(=O)(=O)c1ccc(Cl)cc1 | 10.4% (inactive)
52 | COc1ccc(S(=O)(=O)N(C)C[C@@H]2Oc3c(NS(=O)(=O)c4ccccc4)cccc3C(=O)N([C@@H](C)CO)C[C@H]2C)cc1 | -6.46% (inactive)
53 | COc1ccc(S(=O)(=O)N(C)C[C@@H]2Oc3c(NS(C)(=O)=O)cccc3C(=O)N([C@@H](C)CO)C[C@H]2C)cc1 | -6.62% (inactive)
